# Compound activity (PubChem BioAssay)
# Apaf-1 inh = inhibitors of human Apaf-1 apoptosome, primary screen, biochemical, DEVD-Rh110 fluorescence, uHTS; AID 489030, 2010; hit rate 0.71% among 330,000; inhibition, % at 20 µM; reconstituted apoptosome caspase-3 activity; Apoptotic protease-activating factor 1 (Homo sapiens), O14727; active = inhibition of at least 40% at 20 µM;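 note: plate controls were DMSO wells for no effect and DEVD-CHO caspase inhibitor wells for full effect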
#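 detection = Rh110 fluorescence intensity | test system = biochemical Apaf-1 apoptosome reconstitution | also added = cytochrome c and DEVD-Rh110 substrate | schedule = 30 min plus 50 min, RT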
# PREPL inh = PREPL enzyme inhibitors, primary screen, biochemical, fluorescence polarization. AID 2751, 2010. recombinant PREPL, fluorescence polarization activity-based probe. inhibition, % at 5.96 µM. hit rate 0.68% among 320,000; in the data active = inhibition above about 43%;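 note: 0% = enzyme with DMSO and 100% = wells lacking enzyme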
# PAFAH2 inh = PAFAH2 enzyme inhibitors, primary screen, biochemical, fluorescence polarization, human | inhibition, % at 3.39 µM | hit rate 0.99% among 340,000 | Platelet-activating factor acetylhydrolase 2, cytoplasmic (Homo sapiens), Q99487 | recombinant PAFAH2, FP-rhodamine activity probe;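 active = inhibition above the mean over all tested compounds plus 3 SD, cut at about 30% in these data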;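 note: inhibitors block probe labeling of enzyme so polarization drops; 0% = enzyme with DMSO and 100% = wells lacking PAFAH2 protein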
# pPAFAH FP inh = pPAFAH enzyme inhibitors, primary screen, biochemical, fluorescence polarization, human. hit rate 1.5% among 330,000. Platelet-activating factor acetylhydrolase (Homo sapiens), Q13093. recombinant pPAFAH, FP-rhodamine probe fluorescence polarization. inhibition, % at 3.39 µM;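 active = inhibition above the mean inhibition across the screen plus 3 SD, cut at about 25% in these data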;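 note: inhibitors block binding of the rhodamine activity-based probe so polarization drops; 0% = enzyme with DMSO and 100% = wells lacking pPAFAH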
# PAFAH1B3 inh = PAFAH1B3 enzyme inhibitors, primary screen, biochemical, fluorescence polarization, human; inhibition, % at 3.39 µM; AID 492972, 2010; Platelet-activating factor acetylhydrolase IB subunit alpha1 (Homo sapiens), Q15102; hit rate 0.28% among 340,000; recombinant PAFAH1B3, FP-rhodamine probe;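 active = inhibition above the screen-wide average of all tested compounds plus 3 SD, cut at about 25% in these data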;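 note: 0% = enzyme with DMSO only and 100% = wells lacking PAFAH1B3 protein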
# Target sequence (Q15102 whole entry, looked up): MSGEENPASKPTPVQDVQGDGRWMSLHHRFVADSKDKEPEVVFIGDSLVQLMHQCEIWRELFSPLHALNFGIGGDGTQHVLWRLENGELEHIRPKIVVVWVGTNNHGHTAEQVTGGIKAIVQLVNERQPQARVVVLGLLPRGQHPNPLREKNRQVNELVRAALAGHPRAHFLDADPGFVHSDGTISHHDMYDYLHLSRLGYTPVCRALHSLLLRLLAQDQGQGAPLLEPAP
# PAFAH1B2 FP inh = PAFAH1B2 enzyme inhibitors, primary screen, biochemical, fluorescence polarization, human. recombinant PAFAH1B2, FP-rhodamine activity probe. inhibition, % at 3.39 µM. hit rate 1.2% among 340,000;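 active = inhibition above the mean of all tested compounds plus 3 SD, cut at about 24% in these data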;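 note: 0% = enzyme with DMSO and 100% = wells lacking PAFAH1B2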
# Target sequence (P68402 whole entry, looked up): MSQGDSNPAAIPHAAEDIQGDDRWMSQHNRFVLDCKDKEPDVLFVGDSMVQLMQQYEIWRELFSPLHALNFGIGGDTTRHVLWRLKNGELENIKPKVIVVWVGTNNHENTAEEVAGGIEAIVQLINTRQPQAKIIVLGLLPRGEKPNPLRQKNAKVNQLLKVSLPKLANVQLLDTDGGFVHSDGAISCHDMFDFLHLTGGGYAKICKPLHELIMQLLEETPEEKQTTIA
# An asterisk follows results filed as active; · = not tested or not shown; + = active, no number. An excerpt weighted towards active compounds, which were near 3.5% of everything screened.
SMILES,Apaf-1 inh,PREPL inh,PAFAH2 inh,pPAFAH FP inh,PAFAH1B3 inh,PAFAH1B2 FP inh
CC1CCC2(CC1)NC(=O)N(CC(=O)c1ccc(CNC(=O)C(C)(C)C)s1)C2=O (centres undefined),-2,7,-4,-2,-3,19
O=C(NC(=S)NCc1ccccc1Cl)c1cccs1,11,16,-1,27*,0,-6
NC(CO)C(=O)NNCc1ccc(O)c(O)c1O (centres undefined),51*,30,8,28*,19,6
Cc1cc(OCC(=O)Nc2ccc(N3CCCC3)cc2)cc(C)c1Cl,26,-28,6,26*,0,-2
CC(OC(=O)c1ccccc1C(=O)N(C)c1ccccc1)C(=O)Nc1ccc(C(N)=O)cc1 (centres undefined),2,-8,-3,-1,4,4
CC(C)(C)NC(=S)N/N=C/c1cc(Br)c(O)c(Br)c1,-5,1,6,34*,8,17
O=S(=O)(Nc1ncccn1)c1ccc(NC(=S)Nc2ccccc2Cl)cc1,-22,-3,-4,3,8,-2
CCOC(=O)CC1CCCCN1C(=O)CCCn1nnnc1CN1CCC(C)CC1 (centres undefined),5,3,-1,-1,13,6
COc1ccc(C2=CC3=C(Br)C(=O)C(C)(OC(=O)c4ccc(Cl)nc4)C(=O)C3=CO2)cc1 (centres undefined),21,7,·,28*,·,·
CCOC(=O)C1(Cc2cccc(Cl)c2)CCCN(C(=O)C2CC2)C1 (centres undefined),10,3,2,1,3,4
CNC(=O)C1CC(=O)N(c2ccc(OCC(=O)N3CCCC3)cc2)C1 (centres undefined),5,12,-1,-3,6,1
CC(C)c1nc(NCc2ccccc2)c(C#N)c2c1CCCC2,7,-5,-2,-1,2,3
O=C1c2ccc([N+](=O)[O-])cc2C(=O)N1c1ccc([N+](=O)[O-])cn1,-14,6,12,-1,-2,4
CCC(CC)NC(=O)COC(=O)c1ccc(OCc2ccc(C(C)=O)cc2OC)c(OC)c1,12,-4,77*,27*,4,-3
COC(=O)c1ccc(OC(=O)CCN2c3ccccc3Sc3ccccc32)cc1,-1,1,3,13,4,-6
Cc1nc2c(C(=O)NCCC3=CCCCC3)c[nH]n2c(=O)c1Cl,11,6,9,28*,15,12
O=C(O)c1ccccc1C(=O)NCCc1ccc(Cl)cc1,-15,1,7,6,14,30*
C[C@H](CO)N1C[C@H](C)[C@@H](CN(C)Cc2ccncc2)Oc2c(NS(=O)(=O)c3ccccc3)cccc2C1=O,-3,13,-5,0,9,1
CCOc1ccc(S(=O)(=O)Nc2ccc(C(=O)NCCCN3CCOCC3)cc2)cc1,8,-2,-1,6,3,1
Cc1ccc(C(=O)/C=C/c2ccc(-c3ccc(C)cc3)o2)cc1,20,5,-1,26*,-6,-3
Cc1c(C(c2ccccc2O)c2c(C)n(C)n(-c3ccccc3)c2=O)c(=O)n(-c2ccccc2)n1C,-7,-1,-5,6,12,4
CCOC(=O)CCCCC(=O)c1[nH]c(=O)[nH]c1CSc1nc(C)cc(=O)[nH]1,-14,6,-1,2,0,5
O=C(COC(=O)c1cc(S(=O)(=O)N2CCc3ccccc3C2)ccc1Cl)NCc1ccco1,43*,3,-7,4,1,3
COc1ccc2nc(C)c(C(=O)NN)cc2c1,9,-3,-6,3,-2,4
O=C(CSc1nnnn1-c1ccc(F)cc1)c1ccc(O)c(O)c1,·,5,19,31*,4,9
SMILES,Apaf-1 inh,PREPL inh,PAFAH2 inh,pPAFAH FP inh,PAFAH1B3 inh,PAFAH1B2 FP inh
COc1ccc(Nc2nc(-c3ccc4c(c3)NC(=O)CO4)cs2)cc1,13,30,3,30*,6,-2
CCN(CC)c1ccc2c(-c3ccc(S(=O)(=O)O)cc3S(=O)(=O)[O-])c3ccc(=[N+](CC)CC)cc-3oc2c1,-5,+,+,173*,+,174*
CCCCNC(=O)C(c1ccc(OCC(=O)OC)c(C(=O)OC)c1)N(CCOC)C(=O)CCCCCN1C(=O)NC(c2ccc(-c3ccccc3)cc2)C(C(=O)OCc2ccccc2)=C1C (centres undefined),19,7,·,49*,·,·
CCCC(=O)NC(c1ccc(OC)c(OC)c1)c1cc(Cl)c2cccnc2c1O (centres undefined),3,12,4,9,6,5
O=C(/C=C/c1ccc(S(=O)(=O)N2CCOCC2)cc1)Nc1ccc(F)c(F)c1F,1,10,-3,-3,3,-3
O=C(COc1coc(CN2CCc3ccccc3C2)cc1=O)Nc1cccc(F)c1,18,17,19,30*,5,2
Cc1ccc(NC(=O)COC(=O)CC2CCCC2)cc1F,1,13,79*,30*,0,-2
Cc1c(CN2CCC(n3nccc3NC(=O)C3CC3)CC2)[nH]c2ccccc12,-5,8,9,3,9,1
CN(C(=O)CSc1ncnc2sc3c(c12)CCC3)C1CCS(=O)(=O)C1 (centres undefined),-1,26,1,-3,1,-4
Cc1ccc(NS(=O)(=O)c2cccc(C(=O)Nc3c(C)n(C)n(-c4ccccc4)c3=O)c2)cc1,-20,-2,·,25*,·,·
O=C(Cc1ccc(Cl)cc1)Nc1ccc(Cl)cn1,0,-1,-8,0,6,6
CC1CCN(S(=O)(=O)c2ccc(NC(=O)C3CC3)cc2)CC1,-1,2,-5,5,0,25*
O=C(/C=C/c1ccccc1Cl)NCCCn1ccnc1,4,7,14,0,8,-1
Cc1ccc(C(=O)N/N=C/c2c(O)ccc3ccccc23)cn1,7,21,7,31*,25,19
N#C/C(=C\c1ccc(OCc2ccc(Br)cc2)cc1)C(=O)Nc1cccc(C(=O)O)c1,·,9,-31,2,-7,24*
CCc1noc(C)c1C(=O)NNC(=O)COc1ccc(C)c(C)c1,4,7,6,-3,9,-4
CCOc1ccc(NS(=O)(=O)c2ccc3c(c2)N(C(C)=O)CCS3)cc1,16,0,5,32*,3,-1
Cc1ccc(NS(=O)(=O)c2ccc(C(=O)NCCN3CCOCC3)cc2)cc1,-5,-3,6,25*,3,7
O=S(=O)(O)c1cc(OS(=O)(=O)c2ccccc2)cc2ccccc12,-5,8,3,-3,7,30*
COc1cccc(Nc2nc3ccccc3nc2NS(=O)(=O)c2cccs2)c1,-2,5,8,32*,-1,11
